Compound activity as filed in PubChem BioAssay.
This is a sample that favours compounds with a hit; in the whole collection about 2.2% have one here.
FLuc inhib CS: firefly luciferase enzyme inhibitors, primary screen, artefact control for luciferase-based inhibitor screens, biochemical, luminescence, ATPLite; Luciferin 4-monooxygenase (Photinus pyralis), P08659; 10 min; inhibition, % at 10 µM; 200,000 tested, 1.5% active; AID 1006, 2008;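 active = inhibition above about 50% when tested at 10 µM, limit read from the data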
Target sequence (P08659 whole entry, looked up): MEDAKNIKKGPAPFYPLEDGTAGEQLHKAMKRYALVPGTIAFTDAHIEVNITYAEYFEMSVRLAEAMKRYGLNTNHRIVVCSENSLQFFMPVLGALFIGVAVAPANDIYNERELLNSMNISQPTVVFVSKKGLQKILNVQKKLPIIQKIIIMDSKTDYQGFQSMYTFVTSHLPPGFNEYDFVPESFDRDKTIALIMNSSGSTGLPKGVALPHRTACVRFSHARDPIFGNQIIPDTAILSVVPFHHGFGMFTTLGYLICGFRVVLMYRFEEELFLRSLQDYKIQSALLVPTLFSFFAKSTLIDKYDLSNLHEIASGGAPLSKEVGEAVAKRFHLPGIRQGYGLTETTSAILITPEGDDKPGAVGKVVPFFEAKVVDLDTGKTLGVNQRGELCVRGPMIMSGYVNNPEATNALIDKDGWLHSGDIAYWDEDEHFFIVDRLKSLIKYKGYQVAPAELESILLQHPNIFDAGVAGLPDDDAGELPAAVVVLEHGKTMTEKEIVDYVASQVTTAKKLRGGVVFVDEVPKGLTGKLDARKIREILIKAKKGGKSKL
FLuc stim CS: FLuc activators, initial screening, artefact control for FLuc-dependent activation tests, biochemical, ATPlite luminescence. Luciferin 4-monooxygenase (Photinus pyralis), P08659. ATPlite luciferase biochemical, 10 min; 0 = ATP-free wells, 1 = DMSO control. activation factor at 10 µM. 200,000 tested, under 10 active. AID 1027, 2008;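 active = luciferase activation factor, scaled between plate controls, of at least 2 with compound at 10 µM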
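assay system = Luciferase/luciferin detection reagent, cell-free biochemical luciferase assay | also added = ATP substrate | times = 10 min post-reagent at room temperature | measured by = luminescence from luciferase reaction | measure = luciferase activation, seen as luminescence increase over controls | benchmarks = low control with PBS replacing ATP, high control enzyme plus ATP without compound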
PPC-1+TRAIL kill: compounds killing PPC-1 cancer cells with TRAIL present, primary screen, TRAIL potentiator project, ATPLite luminescence, uHTS. 220,000 tested, 0.41% active. PPC-1 cells + TRAIL, ATPLite viability luminescence. cell killing (% activity), % at 4 µM or 5 µM;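 active = cell killing above 50% in the first pass at 4 µM, then a duplicate retest at 5 µM averaging 50% or more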;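 note: plate controls were cells with TRAIL plus DMSO for no effect and medium-only wells lacking cells for full effect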
STAT3 blocker: IL-6 driven STAT3 reporter inhibitors, primary screen, U3A cells, luciferase, luminescence, MLSCN library | IL-6 STAT3-luciferase reporter; host cell line lacks STAT1 | inhibition, % at 5.5 µM | 190,000 tested, 0.89% active | AID 862, 2007;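 active = inhibition above the mean inhibition across all screened compounds plus 3 SD, cut at about 44% in these data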;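 note: 0% = DMSO only wells and 100% = 100 µM nifuroxazide control wells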
C8 TRAIL sens: viability loss with TRAIL in NB7+C8 cells, primary screen, TRAIL sensitizer project, cell-based, ATPlite luminescence. inhibition (viability loss, TRAIL sensitization), % at 10 µM. 360,000 tested, 1% active. AID 624354, 2012;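 active = compounds causing at least 50% loss of cell viability in the single-dose screen, relative to plate controls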
HSP90 refold inh: HSP90 inhibitors, primary screen, cell lysate, luminescence. Heat shock protein HSP 90 (rabbit reticulocyte lysate; luciferase refolding). Rabbit reticulocyte lysate, luciferase refolding luminescence, 3 h. inhibition, % at 5.6 µM. 290,000 tested, 0.91% active;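 active = inhibition above the screen-wide mean plus 3 SD, computed separately per campaign, cut at about 16% in these data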;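 note: 0% = DMSO wells and 100% = 60 µM geldanamycin wells; inhibitors lower the luminescence because luciferase stays unfolded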
HSP90 confirm: HSP90 inhibitors, confirmation, cell lysate, luminescence. shares compounds with HSP90 refold inh. rabbit reticulocyte lysate, luciferase refolding luminescence, 3 h. inhibition, % at 5.9 µM. 2,300 tested, 64% active; in the data active = inhibition above about 18%;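 note: 0% = vehicle wells and 100% = reference inhibitor wells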
luciferase ctr: firefly luciferase inhibitors, HSP90 counter-screen, confirmation, artefact control for HSP90 inhibitor project, biochemical, luminescence, triplicate | shares compounds with HSP90 refold inh | purified native firefly luciferase | inhibition, % at 5.9 µM | 2,300 tested, 48% active | AID 1847, 2009;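 active = inhibition above the mean inhibition of all tested sample wells plus 3 SD, cut at about 10% in these data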;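 note: 0% = DMSO with luciferase and 100% = wells lacking luciferase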
* = called active by the depositor; x = no result given.

SMILES | FLuc inhib CS | FLuc stim CS | PPC-1+TRAIL kill | STAT3 blocker | C8 TRAIL sens | HSP90 refold inh | HSP90 confirm | luciferase ctr
Cc1ccc(N=Nc2cc(C)ccc2N)cc1 | x | x | 34 | x | 69* | 26* | 63* | 61*
O=C(COc1ccc2c(c1)OCO2)Nc1nccs1 | x | x | x | x | 53* | 37* | 53* | 36*
Cn1c(=O)n(C)c2cc(N3CCCCC3)c(NC(=O)c3ccccc3)cc21 | x | x | x | x | -10 | 0 | x | x
Cc1ccc(NC(=O)c2ccc(=O)n(CC(=O)Nc3ccccc3)n2)cc1 | x | x | x | x | 1 | -3 | x | x
COc1ccc(/C(N)=N/OC(=O)c2ccco2)cc1 | 68* | 0.3 | 34 | 57* | 48 | 41* | 60* | 43*
CCOc1ccc(NC(=O)c2[nH]c(C)c(C(C)=O)c2C)cc1 | x | x | x | x | 7 | 19* | 12 | -2
O=C(O)/C=C/C(=O)N1CCN(c2cccc(Cl)c2)CC1 | 0 | 1 | 26 | 16 | 1 | -2 | x | x
CCN(CC)CCN(Cc1cc2cc3c(cc2[nH]c1=O)OCO3)C(=S)NC | x | x | x | x | -12 | 29* | -1 | -4
CCc1c(C)sc(NC(=O)c2cc(-c3ccc(O)cc3)on2)c1C#N | -9 | 1.1 | 6 | 6 | 0 | 4 | x | x
Cc1cccn2cc(-c3ccc4c(c3)NC(=O)CO4)nc12 | x | x | 8 | x | -2 | 2 | x | x
CCCCn1c(N)c(N(C)C(=O)c2ccc(Br)o2)c(=O)[nH]c1=O | x | x | x | x | 2 | x | x | x
CCN(CC)c1ccc(C=C2C(=O)OC3(CCCCC3)OC2=O)cc1 | -5 | 1 | 28 | 9 | -2 | 3 | x | x
c1coc(CNc2nc(-c3cccs3)cs2)c1 | 35 | 0.6 | 12 | 6 | -8 | 18* | 7 | -26
COc1ccc(/C=C(\C#N)C(=O)OCC(=O)NC(C)c2ccccc2)cc1 (stereo unspecified) | -9 | 1.1 | 0 | 12 | -5 | 3 | x | x
COc1cc(NC(=O)C(C)(C)C)c(C(=O)OCC(=O)Nc2cc(C)on2)cc1OC | x | x | x | x | 7 | x | x | x
C=CCN1C(=O)C(=O)N(Cc2nc3ccccc3s2)C1=O | x | x | x | x | -1 | 0 | x | x
Clc1ccc(OCCN2CCOCC2)cc1 | x | x | x | x | 6 | 18* | -5 | -5
Cc1cc(C)nc(Nc2nc(-c3ccccc3)cs2)n1 | x | x | x | x | 77* | 28* | 51* | 37*
COc1cccc(C(=O)Oc2ccc(/C=N/Nc3ccc(C(=O)O)cc3)cc2OC)c1 | x | x | x | x | 3 | 22* | 48* | 31*
Cc1ccc(CC(=O)Nc2ccc(Cl)cn2)cc1 | x | x | x | x | 3 | -2 | x | x
Cc1cc(C(=O)CSc2n[nH]c(-c3ccccc3F)n2)c(C)n1Cc1cccs1 | 10 | 0.9 | 16 | 16 | -17 | 3 | x | x
CC(O)(c1cccnc1)c1nc(-c2cccc(C#N)c2)cs1 (stereo unspecified) | x | x | x | x | 2 | x | x | x
COC(=O)CNC(c1ccccc1)c1cc(Br)ccc1N (stereo unspecified) | x | x | 3 | x | 1 | 6 | x | x
O=[N+]([O-])c1cc(S(=O)(=O)N2CCCC2)ccc1O | -6 | 1.1 | 9 | 5 | -3 | 2 | x | x
O=C(CSc1ccc2nnc(-c3ccccn3)n2n1)NCc1ccco1 | -4 | 1 | x | 9 | 6 | 0 | x | x
SMILES | FLuc inhib CS | FLuc stim CS | PPC-1+TRAIL kill | STAT3 blocker | C8 TRAIL sens | HSP90 refold inh | HSP90 confirm | luciferase ctr
COc1ccc(NC(C)=O)cc1CNC(=O)COc1ccccc1C(=O)Nc1cccc(C)c1C | x | x | x | x | 13 | 1 | x | x
Cc1[nH][nH]c(=O)c1C(c1ccc(-c2ccc(Cl)c(Cl)c2)o1)c1c(C)[nH][nH]c1=O | 0 | 1 | 20 | 0 | -13 | 18* | 0 | 0
COc1ccccc1CNC(=O)CSc1nc(-c2ccccc2)cn1N | -2 | 1 | 14 | 0 | -3 | 6 | x | x
COc1ccc(C(=O)/C=C/Nc2cc(C)ccn2)cc1 | x | x | 35 | x | 61* | 31* | 68* | 55*
COc1ccc(/C=C(\NC(=O)c2ccc(C)cc2)C(=O)NCCCN2CCOCC2)cc1OC | x | x | x | x | -2 | -1 | x | x
C=CCOc1c(CNc2cccc(C(=O)O)c2)cccc1OC | 1 | 1 | 13 | -14 | 10 | 45* | 53* | -18
O=C(Nc1nc2ccccc2[nH]1)c1ccccc1OC(F)F | x | x | x | x | 69* | 30* | 55* | 45*
O=C(NCc1ccccn1)c1cccn1-c1ncc(C(F)(F)F)cc1Cl | -4 | 1 | 3 | -4 | -4 | 41* | 3 | -1
CCOc1ccc(C(=O)Nc2cccc(C(=O)O)c2C)cc1Cl | 19 | 0.8 | 14 | 75* | 8 | 88* | 92* | 68*
O=C(Nc1nn[nH]n1)C12CC3CC(CC(C3)C1)C2 | 2 | 1 | 28 | 7 | -18 | -1 | x | x
COc1ccc(OCCC(=O)Nc2nccs2)cc1 | 8 | 0.9 | -2 | -1 | 3 | 2 | x | x
CCc1ccc(C2CC(c3ccco3)=NN2S(C)(=O)=O)cc1 (stereo unspecified) | 48 | 0.5 | 16 | 18 | 2 | 18* | 22* | 13*
COc1ccc(C(=O)NCCn2ccc3ccccc32)c(OC)c1 | 2 | 1 | 13 | -25 | -17 | 38* | 16 | -9
O=C(c1ccccc1)N1CCN(Cc2ccccc2)CC1 | -9 | 1.1 | 0 | -3 | -10 | -1 | x | x
COc1ccc(NC(=O)c2cccnc2)cc1 | x | x | x | x | 3 | 23* | -8 | -9
CC(NC(=O)CNC(=O)C1CCCCC1)c1ccc(S(N)(=O)=O)cc1 (stereo unspecified) | x | x | x | x | -2 | 32* | -1 | 0
COc1ccccc1N(C)S(=O)(=O)c1ccc(C(=O)Nc2nc(C)cs2)cc1 | -2 | 1 | -6 | 6 | -3 | -2 | x | x
COc1ccc(N(CC(=O)N2CCOCC2)S(C)(=O)=O)cc1 | x | x | x | x | -15 | 1 | x | x
O=c1cc(-c2cccc([N+](=O)[O-])c2)[nH][nH]1 | -8 | 1.1 | 21 | -5 | 0 | 24* | 0 | -3
CSc1nnc(NC(=O)c2ccc3c(c2)OCO3)s1 | x | x | x | x | 74* | 54* | 82* | 72*
CN1CCN(c2nc(-c3ccc(C(C)(C)C)cc3)nc3ccccc23)CC1 | x | x | x | x | 71* | 54* | 52* | 49*
CCc1nnc(NC(=O)c2n[nH]c(=O)c3ccccc23)s1 | x | x | 4 | x | 1 | 26* | -6 | -9
COc1cc(C2NC(=O)NC(c3ccccc3)=C2C(C)=O)c(Br)c(Br)c1O (stereo unspecified) | x | x | x | x | -1 | 18* | 0 | -2
